Laboratory results from ChEMBL document CHEMBL1124759, “Fluoronaphthyridines and quinolones as antibacterial agents. 2. Synthesis and structure-activity relationships of new 1-tert-butyl 7-substituted derivatives” (J Med Chem, 1990).
Values after ≈ are worked out from the molar mass of the structure shown.

Key:
Klebsiella pneumoniae [1] = experiment: In vitro minimum inhibitory concentration (MIC) against Klebsiella pneumoniae A 9664 at 37 degrees C for 18 h.; type: functional
Procedure, shortened: (§1)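 Two-fold serial broth dilution in nutrient broth. Inoculum adjusted to 10^6 cfu/mL. Compounds tested from 0.0005 to 250 µg/mL.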

Enterobacter cloacae = experiment: In vitro minimum inhibitory concentration (MIC) against Enterobacter cloacae A 9656 at 37 degrees C for 18 h.; type: functional
Pseudomonas aeruginosa [2] = experiment: Efficacy on systematic infections against Pseudomonas aeruginosa A 9843 after oral administration in mice; type: functional; settings: read-out: PD50
Procedure, shortened: (§2)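 Mice given compound orally after lethal systemic infection. Read-out is the oral dose protecting 50% of mice from death (PD50), reported in mg/kg.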

Pseudomonas aeruginosa [3] = experiment: In vitro minimum inhibitory concentration (MIC) against Pseudomonas aeruginosa A 9843 at 37 degree C for 18 h; type: functional; procedure, shortened: as §1
Staphylococcus aureus [4] = experiment: Efficacy on systematic infections against Staphylococcus aureus A 9537 after oral administration in mice; type: functional; settings: read-out: PD50; procedure, shortened: as §2
Serratia marcescens = experiment: In vitro minimum inhibitory concentration (MIC) against Serratia marcescens A 20019 at 37 degrees C for 18 hr; type: functional; procedure, shortened: as §1
Morganella morganii = experiment: In vitro minimum inhibitory concentration (MIC) against Morganella morganii A 15153 at 37 degrees C for 18 h.; type: functional; procedure, shortened: as §1
Staphylococcus aureus [5] = experiment: In vitro minimum inhibitory concentration (MIC) against Staphylococcus aureus Smith A 9537 at 37 degrees C for 18 hr; type: functional; procedure, shortened: as §1
Klebsiella pneumoniae [6] = experiment: Efficacy on systematic infections against Klebsiella pneumoniae A 9664 after oral administration in mice; type: functional; settings: read-out: PD50; procedure, shortened: as §2
Escherichia coli [7] = experiment: Efficacy on systematic infections against Escherichia coli A 15119 after oral administration in mice; type: functional; settings: read-out: PD50; procedure, shortened: as §2
Enterococcus faecalis = experiment: In vitro minimum inhibitory concentration (MIC) against Enterococcus faecalis A 9808 at 37 degrees C for 18 h.; type: functional; procedure, shortened: as §1
Enterococcus faecium = experiment: In vitro minimum inhibitory concentration (MIC) against Enterococcus faecium A 24885 at 37 degrees C for 18 h.; type: functional; procedure, shortened: as §1
Escherichia coli [8] = experiment: In vitro minimum inhibitory concentration (MIC) against Escherichia coli A 15119 at 37 degrees C for 18 h.; type: functional; procedure, shortened: as §1
Pseudomonas aeruginosa [9] = experiment: In vitro minimum inhibitory concentration (MIC) against Pseudomonas aeruginosa A 9843 at 37 degrees C for 18 h; type: functional; procedure, shortened: as §1
[10] = Tested for aqueous solubility; settings: aqueous medium

| SMILES | MIC (Klebsiella pneumoniae [1]) [µg/mL] | MIC (Enterobacter cloacae) [µg/mL] | ED50 (Pseudomonas aeruginosa [2]) [mg/kg] | MIC (Pseudomonas aeruginosa [3]) [µg/mL] | ED50 (Staphylococcus aureus [4]) [mg/kg] | MIC (Serratia marcescens) [µg/mL] | MIC (Morganella morganii) [µg/mL] | MIC (Staphylococcus aureus [5]) [µg/mL] | ED50 (Klebsiella pneumoniae [6]) [mg/kg] | ED50 (Escherichia coli [7]) [mg/kg] | MIC (Enterococcus faecalis) [µg/mL] | MIC (Enterococcus faecium) [µg/mL] | MIC (Escherichia coli [8]) [µg/mL] | MIC (Pseudomonas aeruginosa [9]) [µg/mL] | solubility [10] [µg/mL] |
| --- | --- | --- | --- | --- | --- | --- | --- | --- | --- | --- | --- | --- | --- | --- | --- |
| CC(C)(C)n1cc(C(=O)O)c(=O)c2cc(F)c(N3CCC(N)C3)nc21.CS(=O)(=O)O (stereo not drawn) | 0.25 | 0.13 | 3.5 | 2 | 1.4 | 0.25 | 1 | 0.015 | 2.1 | 1.4 | 0.25 | 1 | 0.13 | – | – |
| CC1CN(c2nc3c(cc2F)c(=O)c(C(=O)O)cn3C(C)(C)C)CCN1C (stereo not drawn) | 0.13 (≈ 0.345 µM) | 0.06 (≈ 0.159 µM) | – | 4 (≈ 10.6 µM) | – | 1 (≈ 2.66 µM) | 1 (≈ 2.66 µM) | 0.13 (≈ 0.345 µM) | – | – | 1 (≈ 2.66 µM) | 4 (≈ 10.6 µM) | 0.03 (≈ 0.0797 µM) | – | – |
| CS(=O)(=O)O.C[C@H]1CN(c2nc3c(cc2F)c(=O)c(C(=O)O)cn3C(C)(C)C)C[C@H]1N | 0.03 | 0.13 | 9 | 0.5 | 1.6 | 0.25 | 0.5 | 0.015 | 4.1 | 2.4 | 0.13 | 1 | 0.25 | – | – |
| CN(C)C1CCN(c2nc3c(cc2F)c(=O)c(C(=O)O)cn3C(C)(C)C)C1 (stereo not drawn) | 0.13 (≈ 0.345 µM) | 1 (≈ 2.66 µM) | – | 1 (≈ 2.66 µM) | – | 1 (≈ 2.66 µM) | 0.5 (≈ 1.33 µM) | 0.03 (≈ 0.0797 µM) | – | – | 0.5 (≈ 1.33 µM) | 8 (≈ 21.3 µM) | 0.25 (≈ 0.664 µM) | – | – |
| CC[C@H]1CN(c2nc3c(cc2F)c(=O)c(C(=O)O)cn3C(C)(C)C)C[C@@H]1N.CS(=O)(=O)O | 0.06 | 0.03 | – | 1 | – | 0.25 | 0.25 | 0.015 | – | – | 0.13 | 2 | 0.03 | – | – |
| CC(C)(C)n1cc(C(=O)O)c(=O)c2cc(F)c(N3CCC(CN)C3)cc21 (stereo not drawn) | 0.25 (≈ 0.692 µM) | 0.25 (≈ 0.692 µM) | – | 0.5 (≈ 1.38 µM) | – | 2 (≈ 5.53 µM) | 2 (≈ 5.53 µM) | 0.03 (≈ 0.083 µM) | – | – | 0.25 (≈ 0.692 µM) | 0.5 (≈ 1.38 µM) | 0.25 (≈ 0.692 µM) | – | – |
| CC(C)(C)n1cc(C(=O)O)c(=O)c2cc(F)c(N3CCC(CN)C3)nc21 (stereo not drawn) | 0.25 (≈ 0.69 µM) | 0.5 (≈ 1.38 µM) | – | 1 (≈ 2.76 µM) | – | 2 (≈ 5.52 µM) | 1 (≈ 2.76 µM) | 0.03 (≈ 0.0828 µM) | – | – | 0.25 (≈ 0.69 µM) | 2 (≈ 5.52 µM) | 0.5 (≈ 1.38 µM) | – | – |
| CCNCC1CCN(c2cc3c(cc2F)c(=O)c(C(=O)O)cn3C(C)(C)C)C1 (stereo not drawn) | 1 (≈ 2.57 µM) | 0.5 (≈ 1.28 µM) | – | 8 (≈ 20.5 µM) | – | 8 (≈ 20.5 µM) | 2 (≈ 5.14 µM) | 0.06 (≈ 0.154 µM) | – | – | 0.5 (≈ 1.28 µM) | 4 (≈ 10.3 µM) | 0.25 (≈ 0.642 µM) | – | – |
| CC(C)(C)n1cc(C(=O)O)c(=O)c2cc(F)c(N3C[C@@H](CN)[C@@H](F)C3)nc21 | 0.25 (≈ 0.657 µM) | 0.25 (≈ 0.657 µM) | 18 | 0.5 (≈ 1.31 µM) | 4.5 | 0.5 (≈ 1.31 µM) | 0.5 (≈ 1.31 µM) | 0.015 (≈ 0.0394 µM) | 18 | 18 | 0.13 (≈ 0.342 µM) | 1 (≈ 2.63 µM) | 0.06 (≈ 0.158 µM) | – | – |
| CC(C)(C)n1cc(C(=O)O)c(=O)c2cc(F)c(N3CCNC(c4ccccc4)C3)nc21.CS(=O)(=O)O (stereo not drawn) | 0.06 | 0.06 | – | 4 | – | 2 | 1 | 0.03 | – | – | 1 | 8 | 0.06 | – | – |
| CC(C)(C)n1cc(C(=O)O)c(=O)c2cc(F)c(N3CCNC(c4ccccc4)C3)cc21.CS(=O)(=O)O (stereo not drawn) | 0.25 | 0.13 | – | 1 | – | 2 | 0.5 | 0.06 | – | – | 0.5 | 4 | 0.06 | – | – |
| CN1CCN(c2cc3c(cc2F)c(=O)c(C(=O)O)cn3C(C)(C)C)CC1.Cl | 0.25 | 0.25 | – | – | – | 1 | 0.25 | 0.03 | – | – | 4 | 16 | 0.03 | 0.5 | – |
| CC[C@H]1CN(c2nc3c(cc2F)c(=O)c(C(=O)O)cn3C(C)(C)C)C[C@H]1N.Cl | 0.13 | 0.06 | – | 1 | – | 0.5 | 0.5 | 0.015 | – | – | 0.25 | 2 | 0.13 | – | – |
| CC(C)(C)n1cc(C(=O)O)c(=O)c2cc(F)c(N3CCC(N)C3)cc21.Cl (stereo not drawn) | 0.25 | 0.13 | 19.9 | 1 | 8.2 | 1 | 0.5 | 0.03 | 23 | 5.4 | 0.25 | 2 | 0.06 | – | 70 |
